We go through nine compounds from ChEMBL document CHEMBL4177749, “A Synthetic Dual Drug Sideromycin Induces Gram-Negative Bacteria To Commit Suicide with a Gram-Positive Antibiotic” (J Med Chem, 2018).

Values after ≈ are worked out from the molar mass of the structure shown.

A word on the MIC: it is the lowest concentration that inhibits growth of the organism.

The subject of data set [1] is Acinetobacter baumannii. The experiment in a line: Antibacterial activity against Acinetobacter baumannii ATCC BAA 1800 clinical isolate after 18 hrs by broth microdilution method. Particulars: ATCC BAA 1800, 18 h. The class given is functional. Background: In broth dilution the organism is exposed to a series of concentrations in liquid medium.
In data set [2] the test system is Acinetobacter baumannii. The experiment in a line: Antibacterial activity against Acinetobacter baumannii ATCC 17978 after 18 hrs by broth microdilution method. Particulars: ATCC 17978, 18 h. The class given is functional.
The test system of the next data set is Escherichia coli. Briefly: Antibacterial activity against Escherichia coli DC0 after 18 hrs by broth microdilution method. The class given is functional. Particulars: DC0, 18 h.
Data set [3] deals with Acinetobacter baumannii. Briefly: Antibacterial activity against Acinetobacter baumannii ATCC 17961 clinical isolate after 18 hrs by broth microdilution method. The class given is functional. Particulars: ATCC 17961, 18 h.
The test system of data set [4] is Acinetobacter baumannii. The experiment in a line: Antibacterial activity against Acinetobacter baumannii ATCC BAA 1793 clinical isolate after 18 hrs by broth microdilution method. The class given is functional. The settings on record: ATCC BAA 1793, 18 h.
Data set [5] has as its system Acinetobacter baumannii. Briefly: Antibacterial activity against Acinetobacter baumannii ATCC 17978 transfected with pNT255 after 18 hrs by broth microdilution method. It counts as functional. The settings on record: ATCC 17978, 18 h.
Data set [6] relates to Acinetobacter baumannii. Briefly: Antibacterial activity against Acinetobacter baumannii ATCC BAA 1797 clinical isolate after 18 hrs by broth microdilution method. The class given is functional. Particulars: ATCC BAA 1797, 18 h.
Data set [7] relates to Pseudomonas aeruginosa. The experiment in a line: Antibacterial activity against wild type Pseudomonas aeruginosa KW799 after 18 hrs by broth microdilution method. It counts as functional. Particulars: KW799, 18 h.
Data set [8] has as its system Acinetobacter baumannii. The experiment in a line: Antibacterial activity against Acinetobacter baumannii ATCC 17978 transfected with pNT255:ADC-1 after 18 hrs by broth microdilution method. It counts as functional. The settings on record: ATCC 17978, 18 h.
In data set [9] the test system is Pseudomonas aeruginosa. Briefly: Antibacterial activity against Pseudomonas aeruginosa by broth microdilution method. The class given is functional.
Data set [10] has as its system Pseudomonas aeruginosa. Briefly: Antibacterial activity against Pseudomonas aeruginosa ATCC 27853 by broth microdilution method. It counts as functional.
Data set [11] deals with Pseudomonas aeruginosa. Briefly: Antibacterial activity against Pseudomonas aeruginosa PAO1 ATCC […] by broth microdilution method. It counts as functional.
The target in a further data set is Beta-lactamase (Acinetobacter baumannii, UniProt Q9L4R5). The experiment in a line: Drug metabolism assessed as Acinetobacter baumannii ADC-1-mediated (S)-N-((3-(3-Fluoro-4-(4-glycylpiperazin-1-yl)phenyl)-2-oxooxazolidin-5-yl)methyl)acetamide release at 20 uM after 40 mins by LC/MS method. The class given is ADME. In short, it runs like this: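 Purified ADC-1 β-lactamase (expressed as described earlier) […] with 20 μM conjugate in 50 mM sodium phosphate, pH 7.4, 1% DMSO final, room temperature, 40 min. Release of the oxazolidinone followed by LC/MS. Controls run under the same conditions: conjugate alone (20 μM) and enzyme alone (1 μM).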

`CC(=O)NC[C@H]1CN(c2ccc(N3CCN(C(=O)CNC(=O)CN(CCCCNC(=O)c4cccc(O)c4O)C(=O)c4cccc(O)c4O)CC3)c(F)c2)C(=O)O1`: the MIC in the data set with Acinetobacter baumannii [1], in the data set on Acinetobacter baumannii [2], with Escherichia coli, in the data set on Acinetobacter baumannii [3], in the data set on Acinetobacter baumannii [4] and in the data set with Acinetobacter baumannii [5] was over 50 µM each time. Further, the MIC in the data set on Acinetobacter baumannii [6], in the data set on Pseudomonas aeruginosa [7] and against Acinetobacter baumannii [8] was over 50 µM each time.

In turn, `CC(=O)Oc1cccc(C(=O)NCCCCN(CC(=O)N[C@@H](C(=O)N[C@@H]2C(=O)N3[C@@H]2SC(C)(C)[C@@H]3C(=O)O)c2ccc(O)cc2)C(=O)c2cccc(OC(C)=O)c2OC(C)=O)c1OC(C)=O` returned a minimum inhibitory concentration (MIC) with Pseudomonas aeruginosa [9] of 0.02 to 0.16 µM (≈ 0.0187 to 0.149 µg/mL).

Regarding `CC(O)C(NCC(=O)NC(=O)C(CCCNC(=O)CCCCCCCCC(=O)NC(C(=O)N[C@@H]1C(=O)N2[C@@H]1SC(C)(C)[C@@H]2C(=O)O)c1ccccc1)NC(=O)C(CCCN(O)C=O)NC(=O)C(CO)NC(=O)C1CCN=C2C(NC(=O)CCC(N)=O)=Cc3cc(O)c(O)cc3N21)C(=O)NC(CO)C(=O)NC1CCCN(O)C1=O` (stereo partly specified), the minimum inhibitory concentration (MIC) against Pseudomonas aeruginosa [10] was 0.024 µM (≈ 0.0386 µg/mL); in the data set on Pseudomonas aeruginosa [11], over 100 µM.

On to `CC(=O)OCC1=C(C(=O)O)N2C(=O)[C@@H](NC(=O)C(NC(=O)CN(CCCCNC(=O)c3cccc(O)c3O)C(=O)c3cccc(O)c3O)c3ccccc3)[C@H]2SC1` (stereo partly specified), for which the MIC is 25 µM (≈ 20.1 µg/mL) with Acinetobacter baumannii [1]; 0.4 µM (≈ 0.322 µg/mL) with Acinetobacter baumannii [2]; under 0.025 µM in the data set on Escherichia coli; 0.8 µM (≈ 0.645 µg/mL) against Acinetobacter baumannii [3]; 12.5 µM (≈ 10.1 µg/mL) in the data set on Acinetobacter baumannii [4]; 0.4 µM (≈ 0.322 µg/mL) in the data set with Acinetobacter baumannii [5]. The MIC was over 50 µM against Acinetobacter baumannii [6], 0.4 µM (≈ 0.322 µg/mL) in the data set on Pseudomonas aeruginosa [7] and over 50 µM in the data set with Acinetobacter baumannii [8].

As to `CC(=O)NC[C@H]1CN(c2ccc(N3CCN(C(=O)CNC(=O)OCC4=C(C(=O)O)N5C(=O)[C@@H](NC(=O)C(NC(=O)CN(CCCCNC(=O)c6cccc(O)c6O)C(=O)c6cccc(O)c6O)c6ccccc6)[C@H]5SC4)CC3)c(F)c2)C(=O)O1` (stereo partly specified), the MIC is 0.8 µM (≈ 0.947 µg/mL) against Acinetobacter baumannii [1]; 0.4 µM (≈ 0.473 µg/mL) against Acinetobacter baumannii [2]; under 0.025 µM against Escherichia coli; 0.8 µM (≈ 0.947 µg/mL) in the data set with Acinetobacter baumannii [3]; 0.8 to 16 µM (≈ 0.947 to 18.9 µg/mL) against Acinetobacter baumannii [4]; 0.4 µM (≈ 0.473 µg/mL) with Acinetobacter baumannii [5]. Besides, the results for the minimum inhibitory concentration (MIC) against Acinetobacter baumannii [6], in the data set with Pseudomonas aeruginosa [7] and in the data set with Acinetobacter baumannii [8] were 6.25 µM (≈ 7.39 µg/mL), 0.2 to 0.4 µM (≈ 0.237 to 0.473 µg/mL) and 6 µM (≈ 7.1 µg/mL), respectively. Besides, the Drug metabolism result at Beta-lactamase was “Metabolite_Detected”.

As for `CC(=O)NC[C@H]1CN(c2ccc(N3CCN(C(=O)CNC(=O)OCC4=C(C(=O)O)N5C(=O)[C@@H](NC(=O)C(N)c6ccccc6)[C@H]5SC4)CC3)c(F)c2)C(=O)O1` (stereo partly specified), the MIC with Acinetobacter baumannii [1], in the data set with Acinetobacter baumannii [2], with Escherichia coli, with Acinetobacter baumannii [3], against Acinetobacter baumannii [4] and against Acinetobacter baumannii [5] was over 50 µM each time. In addition, the MIC with Acinetobacter baumannii [6], against Pseudomonas aeruginosa [7] and in the data set on Acinetobacter baumannii [8] was over 50 µM in each case.

Take `CC(=O)OCC1=C(C(=O)O)N2C(=O)[C@@H](NC(=O)C(N)c3ccccc3)[C@H]2SC1` (stereo partly specified): the minimal inhibitory concentration (MIC) was over 50 µM in the data set with Acinetobacter baumannii [1]; over 50 µM with Acinetobacter baumannii [2]; 50 µM (≈ 20.3 µg/mL) in the data set on Escherichia coli; over 50 µM against Acinetobacter baumannii [3]; over 50 µM against Acinetobacter baumannii [4]; over 50 µM in the data set with Acinetobacter baumannii [5]. Also, the MIC in the data set on Acinetobacter baumannii [6], with Pseudomonas aeruginosa [7] and against Acinetobacter baumannii [8] was over 50 µM in each case.

Turning to `CC(=O)NC[C@H]1CN(c2ccc(N3CCN(C(=O)CN)CC3)c(F)c2)C(=O)O1`, the MIC in the data set on Acinetobacter baumannii [1] is over 50 µM; in the data set with Acinetobacter baumannii [2], over 500 µM; in the data set on Escherichia coli, over 50 µM; with Acinetobacter baumannii [3], over 50 µM; against Acinetobacter baumannii [4], over 50 µM; in the data set on Acinetobacter baumannii [5], over 500 µM. Moreover, the minimal inhibitory concentration (MIC) was over 50 µM against Acinetobacter baumannii [6], over 50 µM against Pseudomonas aeruginosa [7] and over 500 µM against Acinetobacter baumannii [8].

Take `CC(=O)NC[C@H]1CN(c2ccc(N3CCN(C(=O)CO)CC3)c(F)c2)C(=O)O1` [EPEREZOLID]: the MIC in the data set with Acinetobacter baumannii [2], against Acinetobacter baumannii [5] and with Acinetobacter baumannii [8] was over 50 µM in each case.
